Series [1] deals with Trypanosoma brucei brucei. As to the kind of experiment: WHO-TDR: Human African Trypanosomiasis (HAT). Type of series: functional, organism-based. The conditions noted are these: Squib-427. In outline: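 In this whole-organism screen, the target was the bloodstream form of Trypanosoma brucei, strain Squib 427. A diverse set of 10,000 compounds from Life Chemicals, previously filtered for drug-likeness and reactive groups, was assayed by standard published procedures using reference drugs as positive controls. Each value is an IC50 for antiparasitic potency.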

The test system of series [2] is Brugia malayi. The series can be described thus: WHO-TDR: Lymphatic Filariasis. Type of series: functional. Further details: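 tested at 10 µM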. Summed up: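 Percent inhibition and IC50 describe activity against Brugia malayi microfilariae in a whole-organism screen. The screen used previously published standard procedures with reference drugs as positive controls. Compounds came from a diverse Life Chemicals library of 10,000, filtered for drug-likeness and reactive groups.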

The test system of series [3] is Trypanosoma cruzi. The series can be described thus: WHO-TDR: Chagas disease. Type of series: functional, organism-based, Homo sapiens. The conditions noted are these: MRC5. Summed up: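 Each IC50 reflects antiparasitic potency against intracellular amastigotes of Trypanosoma cruzi Tulahuen CL2 beta-galactosidase strain. These were cultured in MRC-5SV2 human lung fibroblasts and exposed to a 10,000-compound diverse Life Chemicals library screened according to published standard procedures with a reference drug as positive control.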

Series [4] relates to Onchocerca ochengi. The series can be described thus: WHO-TDR: Onchocerciasis. Type of series: functional. Further details: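 at 12.5 µM on microfilariae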. In outline: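 Onchocerca ochengi or Onchocerca lienalis, animal pathogens used as surrogates for the human parasite, were screened as whole microfilariae against a 10,000-compound diverse library from Life Chemicals. The reported measures of activity are percent inhibition and IC50.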

A short description of series [5]: WHO-TDR: Cytotoxicity. Type of series: toxicity, cell-based. As to conditions: human, MRC5 cells.
Series [6] concerns Leishmania infantum. The series can be described thus: WHO-TDR: Leishmaniasis. The series is classed as functional, organism-based, Mus musculus. The conditions noted are these: Macrophage. In outline:
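Intracellular amastigotes of Leishmania infantum MHOM/MA(BE)/67, hosted in murine peritoneal macrophages, were exposed to compounds from a 10,000-member diverse library supplied by Life Chemicals. The library had been filtered for drug-likeness and reactive groups. The reported IC50 expresses antiparasitic potency.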

Series [7] has as its system Schistosoma mansoni. As to the kind of experiment: WHO-TDR: Schistosomiasis. The series is classed as functional. Further details: concentration or dose not given beside the values. In outline:
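Larval and/or adult Schistosoma mansoni (Puerto Rican strain) were tested whole against 10,000 diverse compounds from Life Chemicals. The procedure was a previously published standard one, using a reference drug as positive control. Results are expressed as percent inhibition and IC50.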

Series [8] concerns Plasmodium falciparum K1. As to the kind of experiment: WHO-TDR: Malaria. The series is classed as functional, organism-based, Homo sapiens. As to conditions: Erythrocyte. In outline: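 Previously published standard procedures, including a reference drug as positive control, were used to screen whole Plasmodium falciparum K1 parasites inside human red blood cells. IC50 is the measure of antiplasmodial potency. The compounds were a 10,000-member diverse Life Chemicals library.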

Results on 22 compounds are retold here after ChEMBL document CHEMBL2093137, “WHO-TDR NTD Screening”.

Molecules are shown by their SMILES. In brackets after ≈: the same amount, converted by molar mass.

`CCCCC1CCC(C(=O)NCCn2nc(-c3ccncc3)ccc2=O)CC1` (stereo unspecified): the IC50 (in general, the concentration at which inhibition is half-maximal) was above 11.5 µg/mL in series [1]; 6.12 µg/mL (≈ 16 µM) in series [3]; 11 µg/mL (≈ 28.7 µM) in series [5]; 0.371 µg/mL (≈ 0.97 µM) in series [6]; above 11.5 µg/mL in series [8]. The “% Inhibition” value in series [2], in series [4] and in series [7] was 0% in each case.

With `CC(=O)N1CCc2ccc(NC(=O)c3ccc(C(C)(C)C)cc3)cc21`, the IC50 in series [1] was above 10.1 µg/mL; in series [3], 0.3 µg/mL (≈ 0.892 µM); in series [5], above 10.1 µg/mL; in series [6], above 10.1 µg/mL; in series [8], above 10.1 µg/mL. The % Inhibition – broadly, the drop in the measured response relative to a control, in per cent – in series [2] is 0%; in series [4], 0%; in series [7], 16.7%.

In the case of `CCOC(=O)c1ccccc1NC(=O)CSc1ncc(CO)n1Cc1ccc(OC)cc1`, the IC50 in series [1], in series [3], in series [5], in series [6] and in series [8] was above 13.7 µg/mL throughout. Moreover, the “% Inhibition” value in series [2] is listed as 25%; in series [4], 100%; in series [7], 0%.

With `CCn1ccc(C(=O)Nc2ccc3nc(SC)sc3c2)n1`, the IC50 in series [1] was above 9.55 µg/mL; in series [3], above 9.55 µg/mL; in series [5], above 9.55 µg/mL; in series [6], above 9.55 µg/mL; in series [8], 0.955 µg/mL (≈ 3 µM). Also, the results for the “% Inhibition” value in series [2], in series [4] and in series [7] were 0%, 100% and 0%, respectively.

Consider `COc1ccc2nc(-c3ccc(OC)c(NC(=O)c4c(F)cccc4Cl)c3)cn2n1`, for which the IC50 was above 12.8 µg/mL in series [1]; above 12.8 µg/mL in series [3]; above 12.8 µg/mL in series [5]; 0.415 µg/mL (≈ 0.972 µM) in series [6]; above 12.8 µg/mL in series [8]. The “% Inhibition” value in series [2], in series [4] and in series [7] was 0% each time.

Regarding `COc1ccc(S(=O)(=O)NCC(c2cccc3ccccc23)N(C)C)cc1C` (stereo unspecified), the 50% inhibitory concentration (IC50) was 4.02 µg/mL (≈ 10.1 µM) in series [1]; above 12 µg/mL in series [3]; above 12 µg/mL in series [5]; above 12 µg/mL in series [6]; above 12 µg/mL in series [8]. The “% Inhibition” value is 0% in series [2], 100% in series [4] and 0% in series [7].

Regarding `O=C(Nc1ccc(OC(F)(F)F)cc1)c1csc(NS(=O)(=O)c2cccs2)n1`, the IC50 in series [1], in series [3], in series [5], in series [6] and in series [8] was above 13.5 µg/mL each time. The “% Inhibition” value in series [2] is 20%; in series [4] it was 100%; in series [7] it was 0%.

Consider `CC(=O)N1CCc2ccc(NC(=O)c3ccc(F)c(F)c3)cc21`, for which the IC50 in series [1] is above 9.49 µg/mL; in series [3], 2.93 µg/mL (≈ 9.25 µM); in series [5] it was above 9.49 µg/mL; in series [6], 0.307 µg/mL (≈ 0.971 µM); in series [8], above 9.49 µg/mL. The “% Inhibition” value turned out to be 0% in series [2], 75% in series [4] and 8.3% in series [7].

`NC(=O)Cc1csc(SCC(=O)c2ccccc2)n1`: the 50% inhibitory concentration (IC50) is above 8.77 µg/mL in series [1]; above 8.77 µg/mL in series [3]; above 8.77 µg/mL in series [5]; 0.284 µg/mL (≈ 0.971 µM) in series [6]; above 8.77 µg/mL in series [8]. Further, the “% Inhibition” value in series [2] is 0%; in series [4] it was 0%; in series [7] it was 16.7%.

`Cc1cc(C(=O)Nc2nc(-c3cccnc3)cs2)on1`: the IC50 is above 8.59 µg/mL in series [1]; 4.16 µg/mL (≈ 14.5 µM) in series [3]; above 8.59 µg/mL in series [5]; 0.278 µg/mL (≈ 0.971 µM) in series [6]; above 8.59 µg/mL in series [8]. Moreover, the “% Inhibition” value stood at 20% in series [2], 0% in series [4] and 25% in series [7].

Take `O=S(=O)(CCCOc1ccc(F)cc1)NCc1ccccc1Cl`: the IC50 is above 10.7 µg/mL in series [1]; 7.84 µg/mL (≈ 21.9 µM) in series [3]; above 10.7 µg/mL in series [5]; above 10.7 µg/mL in series [6]; above 10.7 µg/mL in series [8]. Also, the “% Inhibition” value in series [2] was determined as 0%; in series [4] it was 100%; in series [7], 0%.

For the compound `COc1ccc2nc(-c3ccc(F)c(NC(=O)Cc4ccccc4)c3)cn2n1`, the IC50 is above 11.3 µg/mL in series [1]; above 11.3 µg/mL in series [3]; above 11.3 µg/mL in series [5]; 0.366 µg/mL (≈ 0.972 µM) in series [6]; above 11.3 µg/mL in series [8]. For the same compound, the figures for the “% Inhibition” value in series [2], in series [4] and in series [7] were 0%, 0% and 25%, respectively.

Consider `COc1cccc(NC(=O)NCCNc2ccc(Nc3cc(C)ccn3)nn2)c1`, for which the IC50 in series [1] is 3.82 µg/mL (≈ 9.71 µM); in series [3], above 11.8 µg/mL; in series [5], above 11.8 µg/mL; in series [6], above 11.8 µg/mL; in series [8] it was 9.93 µg/mL (≈ 25.2 µM). The “% Inhibition” value is given as 25% in series [2], 100% in series [4] and 0% in series [7].

In the case of `O=C(CS(=O)(=O)Cc1ccccc1)Nc1cc(Cl)cc(Cl)c1`, the IC50 in series [1], in series [3], in series [5], in series [6] and in series [8] was above 10.7 µg/mL throughout. Further, the results for the “% Inhibition” value in series [2], in series [4] and in series [7] were 0%, 100% and 0%, respectively.

Consider `CCOC(=O)c1sc(NC(=O)C2CCCN2S(C)(=O)=O)nc1-c1ccccc1` (stereo unspecified), for which the IC50 in series [1], in series [3], in series [5], in series [6] and in series [8] was above 12.7 µg/mL in each case. For the same compound, the “% Inhibition” value in series [2] amounted to 0%; in series [4], 100%; in series [7] it was 0%.

As to `CS(=O)(=O)N1CCCCC1C(=O)Nc1nc2c(Cl)c(Cl)ccc2s1` (stereo unspecified), the IC50 in series [1], in series [3], in series [5], in series [6] and in series [8] was above 12.2 µg/mL each time. In addition, the “% Inhibition” value was 0% in series [2], 100% in series [4] and 0% in series [7].

As for `CSc1ccc2nc(N(Cc3cccnc3)C(=O)c3ccc(C(=O)c4ccccc4)cc3)sc2c1`, the IC50 in series [1] was above 14.9 µg/mL; in series [3] it was 0.874 µg/mL (≈ 1.76 µM); in series [5] it was above 14.9 µg/mL; in series [6] it was above 14.9 µg/mL; in series [8] it was above 14.9 µg/mL. Further, the “% Inhibition” value in series [2], in series [4] and in series [7] was 0% throughout.

In the case of `CS(=O)(=O)c1ccc2nc(N(Cc3cccnc3)C(=O)c3ccc4ccccc4c3)sc2c1`, the IC50 is above 14.2 µg/mL in series [1]; 0.225 µg/mL (≈ 0.475 µM) in series [3]; above 14.2 µg/mL in series [5]; 4.6 µg/mL (≈ 9.71 µM) in series [6]; above 14.2 µg/mL in series [8]. Further, the “% Inhibition” value in series [2], in series [4] and in series [7] was 0% each time.

For the compound `COc1ccc(S(=O)(=O)N2CCN(c3ccc(-c4ccncc4)nn3)CC2)c(OC)c1`, the IC50 was above 13.2 µg/mL in series [1]; 5.69 µg/mL (≈ 12.9 µM) in series [3]; above 13.2 µg/mL in series [5]; 0.429 µg/mL (≈ 0.972 µM) in series [6]; 2.48 µg/mL (≈ 5.62 µM) in series [8]. For the same compound, the “% Inhibition” value came out at 33.33% in series [2], 0% in series [4] and 0% in series [7].

As for `O=C(CC1CCCC1)N1CCN(c2ccc(-c3ccccn3)nn2)CC1`, the IC50 in series [1] amounted to 0.409 µg/mL (≈ 1.16 µM); in series [3], 0.466 µg/mL (≈ 1.33 µM); in series [5], 5.57 µg/mL (≈ 15.9 µM); in series [6], 0.341 µg/mL (≈ 0.97 µM); in series [8] it was 0.731 µg/mL (≈ 2.08 µM). Besides, the “% Inhibition” value is 33.33% in series [2], 0% in series [4] and 33.3% in series [7].

For the compound `NC(=O)c1ccc(NC(=O)CCCn2nc(-c3ccc(Cl)cc3)ccc2=O)cc1`, the IC50 in series [1], in series [3], in series [5], in series [6] and in series [8] was above 12.3 µg/mL in each case. Besides, the “% Inhibition” value in series [2] stood at 0%; in series [4], 100%; in series [7] it was 16.7%.

With `O=C(c1ccco1)N(CCCn1ccnc1)c1nc2c(F)cc(F)cc2s1`, the IC50 was 4.08 µg/mL (≈ 10.5 µM) in series [1]; 3.97 µg/mL (≈ 10.2 µM) in series [3]; 7.77 µg/mL (≈ 20 µM) in series [5]; above 12.7 µg/mL in series [6]; 0.533 µg/mL (≈ 1.37 µM) in series [8]. In addition, the “% Inhibition” value was 0% in series [2], 100% in series [4] and 0% in series [7].
